# Compound activity: PubChem, several laboratories
# Rows were chosen to be rich in hits. Some 4% of all compounds tested hit in one or more screens of this group.
# TAAR1 antagonist: antagonists of human TAAR1; CHO RD-HGA16 TAAR1, Fluo-8 calcium fluorescence, antagonist; inhibition, % at 3 µM; 360,000 tested, 1.5% active; AID 624466;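 active means inhibition above a per-plate cutoff, the mean inhibition of test compounds on that plate plus 3 SD, cut at about 49% in these data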;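 further: 0% = DMSO plus EC80 beta-PEA response and 100% = DMSO alone without agonist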
#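 Test system: hTAAR1-expressing CHO RD-HGA16 cells, Gα16-coupled; Probe or stimulus: EC80 β-phenethylamine stimulus; Compound dosing: single nominal final test compound concentration of 3 µM; Timing: 140 s kinetic read after compound, 140 s after agonist; Signal: Fluo-8 calcium-sensitive fluorescence; Measure: % inhibition of agonist calcium response; Controls: DMSO and EC80 PEA controls.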
# TAAR1 ag: human TAAR1 agonism | Q96RJ0 | activation, % at 3 µM | CHO RD-HGA16 TAAR1, Fluo-8 calcium fluorescence; vehicle wells 0%, saturating PEA agonist 100% | 360,000 tested, 0.99% active;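 active means activation above the mean activation of all test compounds in the run plus 3 SD, cut at about 38% in these data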
#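 Benchmarks: low control DMSO, high control PEA (EC100); System: CHO RD-HGA16 cells carrying human TAAR1 plus Gα16; Detection: Fluo-8 fluorescence, 5 s baseline then 140 s kinetic read; Schedule: 17-24 h plating, Fluo-8 75 min 37 °C, 30 min RT; Read-out basis: % activation from peak over basal fluorescence ratio, DMSO-to-PEA scaled.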
# GPR7 antag: human neuropeptides B/W receptor 1 antagonism. P48145. GPR7-expressing cells, fluorescence antagonist assay. inhibition, % at 4.4 µM. 290,000 tested, 1.1% active; in the data active means inhibition above about 16%, passing the limit was not always enough;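 further: cells stimulated with the agonist NPW; 0% = agonist with vehicle and 100% = vehicle without agonist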
# DAGLB inhibitor: diacylglycerol lipase beta (human) inhibition; HEK293T DAGLB membrane lysate, EnzChek fluorogenic substrate; inhibition, % at 5.17 µM; 340,000 tested, 0.059% active; in the data active means inhibition above about 34%;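 further: 0% = enzyme with vehicle and 100% = wells lacking enzyme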
# MPTP inh: inhibitors of mitochondrial permeability transition pore | isolated mouse mitochondria, Ca2+ swelling absorbance, 30 min | inhibition, % at 10 µM | 360,000 tested, 1.4% active | AID 602449;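 active means inhibition of 50% or more, scaled per plate between neutral and stimulator controls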;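 further: 0% = DMSO wells given calcium and 100% = 1 mM EGTA wells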
# TAAR1 ag conf: confirmation of human TAAR1 agonists. shares compounds with TAAR1 ag. CHO RD-HGA16 TAAR1, Fluo-8 calcium fluorescence; scaled: DMSO 0%, maximal phenethylamine 100%. activation, % at 3 µM. 2,400 tested, 82% active. AID 651783;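 active means activation above a cutoff set at the run's mean compound activation plus 3 SD, cut at about 39% in these data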
# Ga16 ag counter: nonselective agonist in parental cells, TAAR1 agonist counter-screen; AID 651787; shares compounds with TAAR1 ag; CHO-Ga16 parental, Fluo-8 calcium fluorescence; normalized to maximal ATP response, DMSO zero; 2,400 tested, 50% active; activation, % at 3 µM;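 active means activation above the run cutoff, the mean activation over all tested wells plus 3 SD, cut at about 12% in these data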;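 further: 0% = DMSO wells and 100% = maximal ATP response on the peak over basal ratio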
# TAAR1 desensitize: counter-screen for human TAAR1 agonists: agonists that desensitize TAAR1; shares compounds with TAAR1 ag; 2,400 tested, 46% active; CHO RD-HGA16 hTAAR1, Fluo-8 calcium, beta-PEA response inhibition; inhibition, % at 3 µM;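 active means inhibition above the run cutoff, the mean inhibition of all test compounds plus 3 SD, cut at about 49% in these data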;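 further: beta-PEA stimulus applied at its EC80; loss of beta-PEA calcium signal after compound pretreatment read as receptor desensitization; 0% = DMSO with beta-PEA at EC80 and 100% = DMSO alone without agonist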
# Ga16 antag count: counter-screen for TAAR1 agonists: nonselective Ga16 antagonists; shares compounds with TAAR1 ag; CHO-Ga16 ATP-induced calcium, Fluo-8 fluorescence; inhibition, % at 3 µM; 2,400 tested, 39% active; AID 651952;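 active means inhibition above the plate's mean compound inhibition plus 3 SD, computed per plate, cut at about 22% in these data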;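 further: 0% = EC80 ATP with DMSO and 100% = DMSO wells without ATP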
# Numbers without * were called inactive; . = no result given.
SMILES,TAAR1 antagonist,TAAR1 ag,GPR7 antag,DAGLB inhibitor,MPTP inh,TAAR1 ag conf,Ga16 ag counter,TAAR1 desensitize,Ga16 antag count
CCC(CC)C(=O)N(C)c1c(C)nc2c(OCc3ccc(F)c(F)c3)cccn12,-27,0,.,.,1,.,.,.,.
O=C(COC(=O)/C=C/c1cccs1)Nc1ccc(Cl)cc1F,74*,59*,.,-9,0,30,3,21,9
Cc1cc(NS(=O)(=O)c2c(C)[nH]c(=O)[nH]c2=O)ccc1Br,37,73*,-1,-2,1,0,4,6,7
O=C(NCCc1ccccc1)c1nc2nc(-c3cccs3)cc(C(F)(F)F)n2n1,84*,84*,-1,-2,0,91*,4,90*,18
Nc1c(C(=O)CSc2nnnn2-c2ccc(O)cc2)c(=O)[nH]c(=O)n1C1CC1,-32,1,.,2,-3,.,.,.,.
CCOC1OC(=O)C(Cl)=C1Nc1ccc(C)cc1C (centres undefined),3,-1,-3,-1,0,.,.,.,.
Cc1cccc(-c2cccc3[nH]c4c(c23)CCN2C(=O)[C@H]3[C@H](C)ON(C)[C@H]3C[C@@H]42)c1,39,17,.,.,.,.,.,.,.
CN(C)c1ccc(S(=O)(=O)NCC(=O)NCc2ccccc2)cc1[N+](=O)[O-],48,79*,-8,1,1,12,4,0,-6
CC(=O)N1C[C@@H](CO)[C@@H](N(C)C(=O)/C=C/c2ccccc2)C[C@H]1c1ccccc1,-4,0,.,.,.,.,.,.,.
CCC(C)CN1C(=O)CN(S(C)(=O)=O)CC1(C)C(=O)Nc1c(C)cccc1C (centres undefined),6,0,.,.,15,.,.,.,.
Cc1cccc(NC(=S)NCc2ccc3c(c2)OCO3)c1C,10,0,-3,3,-1,.,.,.,.
Fc1ccc(Nc2nc(N3CCOCC3)c3ccccc3n2)cc1,63*,65*,.,-1,1,65*,7,42,16
COc1ccc(Nc2nc(N)nc(CN3CCc4ccccc4C3)n2)cc1,-8,44*,-14,6,-1,88*,4,27,2
Cc1c(CN2CCCC(C)C2)c(O)n(CCO)c(=O)c1C#N (centres undefined),.,.,2,0,-1,.,1,.,8
CSc1cccc(NC(=S)NC(=O)CCc2ccccc2)c1,-14,0,-8,-11,1,.,.,.,.
COc1cccc(C(=O)/C=C/Nc2ccc(S(=O)(=O)Nc3ccc(C(C)=O)cc3)cc2)c1,16,9,-4,-1,1,.,.,.,.
Oc1ccc(C2CNCc3sccc32)cc1O (centres undefined),78*,92*,.,1,-1,105*,6,95*,5
CN(c1ccc(NC(=O)CCc2cn(Cc3ccc(Br)cc3)c3ccccc23)cc1)c1ccccn1,5,3,.,.,.,.,.,.,.
COc1cc(CN2CCCC(C(=O)c3ccc(C(C)(C)C)cc3)C2)cc(OC)c1O (centres undefined),-8,54*,-15,-2,2,18,9,-2,10
COc1ccc(N=C2Sc3ccccc3[C@@H]3C[C@H]4[C@H](CON4C)CN23)c(OC)c1,-13,1,.,.,.,.,.,.,.
Cc1sc2ccc3sccc3c2[n+]1C,13,48*,5,2,2,14,8,11,10
Cn1cc(CN2CCC(C(=O)NC(c3ccc(F)cc3)c3ccc4ccccc4n3)CC2)c2ccccc21 (centres undefined),52*,53*,.,.,4,-4,32*,104*,52*
